The values that follow come from ChEMBL document CHEMBL3576864, “Striatoids A-F, Cyathane Diterpenoids with Neurotrophic Activity from Cultures of the Fungus Cyathus striatus” (J Nat Prod, 2015).

Activity calls are given as the source filed them. The rule behind the calls is not given here.

Assay [1] deals with PC-12. Description: Neurotrophic activity in rat PC12 cells assessed as enhancement of NGF-induced neurite outgrowth after 48 hrs by inverted microscopic analysis. The class given is functional, cell-based. The essentials: (§1)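 PC-12 cells grown in F-12 (Ham) with 10% heat-inactivated HS, 5% FBS, penicillin/streptomycin, 37 °C, 5% CO2. Seeded on poly-L-lysine wells (2 × 10^4 cells/mL), 24 h. Switched to low serum (1% HS, 0.5% FBS), then dosed 10–40 μM with NGF 20 ng/mL (vehicle 0.1% DMSO), triplicate wells, 48 h. Phase-contrast scoring: ≥100 cells in each of five random fields; neurite ≥ one cell body = positive, as % of cells.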

For assay [2], the system named is PC-12. Description: Effect on neurite outgrowth in rat PC12 cells at 10 to 40 uM after 48 hrs by inverted microscopic analysis. The class given is functional, cell-based. In a few lines: as §1

On to `CC(C)C1=C2[C@H]3CC=C4[C@@H](O)[C@@]5(O)CO[C@H]6O[C@@H]([C@@H]4[C@@]6(O)[C@H]5O)[C@]3(C)CC[C@@]2(C)[C@@H](O)C1`, for which, in assay [1], the Activity entry is “Dose-dependent effect”. Further, in assay [2], the outcome was inactive.
As for `CC(=O)O[C@@H]1[C@H]2CC[C@@H]3C4=C(C(C)C)C[C@H](O)[C@]4(C)CC[C@@]3(C)[C@H]3O[C@@H]4OC[C@@]1(O)[C@H](O)[C@]4(O)[C@H]23`, the Activity entry in assay [1] is “Dose-dependent effect”. The result in assay [2] was inactive.
As to `CC(C)C1=C2[C@H]3CC=C4[C@@H]5O[C@]6(O)[C@@]7(O)[C@@H](OC[C@]6(O)O5)O[C@@H]([C@@H]47)[C@]3(C)CC[C@@]2(C)[C@@H](O)C1`, the Activity result in assay [1] is “Dose-dependent effect”. For the same molecule, in assay [2], the result was inactive.
In the case of `CO[C@H]1O[C@@]2(O)[C@H](O)CO[C@H]3O[C@H]4[C@@H]([C@@H]1CC[C@@H]1C5=C(C(C)C)C[C@H](O)[C@]5(C)CC[C@]14C)[C@]32O`, the Activity result in assay [1] was “Dose-dependent effect”. The outcome in assay [2] was inactive.
For `CC(=O)O[C@@H]1C2=CC[C@@H]3C4=C(C(C)C)C[C@H](O)[C@]4(C)CC[C@@]3(C)[C@H]3O[C@@H]4OC[C@@]1(O)[C@H](O)[C@]4(O)[C@H]23` the same measures were “Dose-dependent effect” and “inactive”.
For `CC(C)C1=C2[C@H]3CC=C4[C@H]5O[C@H]6CO[C@H]7O[C@@H]([C@@H]4[C@@]7(O)[C@@]6(O)O5)[C@]3(C)CC[C@@]2(C)[C@@H](O)C1` the same measures were “Dose-dependent effect” and “inactive”.
